An excerpt weighted towards active compounds, which were near 2.6% of everything screened.
Mdm2 ligase inh = MDM2-luciferase reporter signal enhancers, primary screen, MDM2 E3 ligase inhibitor project, cell-based, luminescence, 1536-well | cell-based MDM2 ubiquitination luciferase reporter, 2 h; 0 = plate control, 100 = twice control, blank-subtracted | signal enhancement, % at 5 µM | 210,000 tested, 0.11% active;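 active = signal enhancement of 30% or more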;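 note: luminescence tracks abundance of the self-degrading MDM2-luciferase fusion protein; higher signal means inhibition of MDM2 E3 ligase activity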
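test system = mammalian cells stably expressing self-ubiquitinating, self-degrading MDM2 E3–luciferase fusion | quantity = 2000 cells/well | incubation = cell settling 4 h, compound treatment 2 h, both 37 °C | signal = luminescence with SteadyLite reagent, 15 min at room temperature | evaluation = % enhancement relative to plate controls after blank subtraction | benchmarks = plate controls and plate blanks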
HSV augment = enhancers of HSV replication in host cells, fold increase, host cell viability; HSV replication augmentation in cells; maximum fold increase; 220,000 tested, 0.005% active; AID 1956, 2009; in the data active = maximum fold increase above about 1.5; inconclusive = no clear call, values can overlap the other calls; tested in PC3 cells
Hsp70 act = Hsp70 transcriptional activators, primary screen, cell-based, HeLa, Hsp70 promoter luciferase, luminescence, 10 µM. 200,000 tested, 0.04% active. AID 1203, 2008. HeLa Hsp70 promoter luciferase reporter; scaled: vehicle 0, proteasome-inhibitor control 100%. activation, % at 10 µM;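 active = activation above the mean across all tested compounds plus 3 SD, cutoff set per campaign, cut at about 5.5% in these data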;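 note: 100% = MG132 at 30 µM as the positive control and 0% = DMSO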
HSF1 inhib = HSF1 inhibitors in luciferase reporter cells, primary screen, cell-based, NIH3T3, luminescence; NIH3T3-HGL HSE-luciferase, MG132-induced, luminescence 8 h; hits give low values; activity change, negative = inhibition, % at 7.5 µM (by protocol); 300,000 tested, 0.77% active; AID 2098, 2009;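 active = more than half of replicate wells show activity change below -50%, luminescence cut by over half; inconclusive = some wells, but at most half, below -50%; inactive = no replicate well below -50%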;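 note: luciferase reports HSF-1 transcriptional activity via heat shock element; 0% = median of DMSO wells and -100% = zero luminescence signal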
HSF1 activator = HSF-1 activators, primary screen, NIH3T3-HGL cells, MG132 stress, luminescence, single point. 300,000 tested, 1.7% active. activation, % at 9 µM. AID 504408, 2011. NIH3T3-HGL HSF-1 luciferase reporter, 8 h; 100% = twice DMSO control signal;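 active = mean replicate activation of at least 50% with a set share of replicates each reaching 50%; inconclusive = only one of those two conditions met; inactive = mean below 50% and too few replicates reaching it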;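 note: 0% = median of the neutral control wells and 100% = twice that signal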
Rad51 HR inh = human RAD51 strand exchange inhibitors, primary screen, biochemical, fluorescence; hRad51 DNA strand exchange, fluorescence dequenching; DNA repair protein RAD51 homolog 1 (Homo sapiens), Q06609; inhibition, % at 10 µM; 200,000 tested, 0.085% active;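 active = inhibition above 40% at the single screening dose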;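 note: 0% = DMSO control wells and 100% = blanks with heterologous ssDNA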
Target sequence (Q06609 whole entry, looked up): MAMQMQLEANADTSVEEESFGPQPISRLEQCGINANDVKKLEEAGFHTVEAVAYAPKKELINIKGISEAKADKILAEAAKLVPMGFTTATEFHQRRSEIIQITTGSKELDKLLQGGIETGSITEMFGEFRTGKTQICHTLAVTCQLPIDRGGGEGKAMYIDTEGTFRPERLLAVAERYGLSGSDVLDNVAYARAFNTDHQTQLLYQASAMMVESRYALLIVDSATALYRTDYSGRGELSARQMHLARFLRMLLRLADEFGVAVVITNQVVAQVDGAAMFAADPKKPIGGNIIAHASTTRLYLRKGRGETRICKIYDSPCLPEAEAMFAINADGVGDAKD
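material = hRad51 filaments on single-stranded DNA | timing = filaments 15 min 37 °C, then compound 30 min | signal = FRET fluorescence dequenching, excitation 485 nm, emission 520 nm | benchmarks = control wells and blank wells on each plate | evaluation = percent inhibition relative to plate controls and blanks | compound = 10 µM final, single point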
An asterisk follows results filed as active; i = inactive; ? = inconclusive; . = no result given.

SMILES | Mdm2 ligase inh | HSV augment | Hsp70 act | HSF1 inhib | HSF1 activator | Rad51 HR inh
CC(=O)N1CCN(Cc2nc(C(c3ccccc3)c3ccccc3)no2)CC1 | -8.3 | i | 0.0 | 3.4 | -8.4 | 6.6
Cc1ccc(C)c(-c2nnc(NC(=O)CCS(=O)(=O)c3ccc(F)cc3)o2)c1 | . | . | . | -2.7 | -5.4 | .
Oc1c(Br)cc(Br)cc1C=Nc1ccc2c(c1)OCCO2 | . | i | 0.0 | -79.3* | -79.6 | .
Cc1c(CC(=O)O)c(=O)oc2cc(OCc3ccc(Br)cc3)ccc12 | . | . | . | -5.4 | 8.0 | .
Cn1nc(C(=O)OCc2ccc(Br)cc2F)c2ccccc2c1=O | -23.6 | i | 0.1 | 8.6 | 19.1 | -5.5
COc1ccc(/C=C/C(=O)NCCN=C2NS(=O)(=O)c3ccccc32)cc1 | 3.6 | i | -0.2 | -0.8 | 3.5 | 3.8
CC1CC(C)CN(S(=O)(=O)CCNC(=O)c2ccc3c(c2)OCO3)C1 (stereo not drawn) | . | . | . | -7.6 | 0.9 | .
O=C1C(Cl)=C(Nc2ccccc2)C(=O)c2ccccc21 | -63.7 | i | -0.3 | -6.3 | 0.3 | 6.4
CC(=O)Oc1ccc(-c2csc(Nc3cccc(C)n3)n2)cc1 | . | . | . | 45.2 | 64.9* | .
COc1ccc(-n2nnnc2S(=O)(=O)Cc2ccc(C(=O)O)cc2)cc1 | -3.6 | i | -0.1 | 90.4 | 94.5* | 0.2
N/C(=N\OC(=O)COc1ccccc1)c1cccnc1 | . | . | . | 10.0 | 29.1 | .
COC(=O)CCC(=O)COc1ccc(OC)cc1C#N | -10.1 | i | 0.2 | 39.2 | 52.5* | 3.5
Cc1csc(NC(=O)c2cncc(Br)c2)n1 | -14.4 | i | -0.3 | 1.8 | 9.7 | 22.1
CCOC(=S)SCC(=O)Nc1nc(C)c(C)s1 | . | i | . | 163.6 | 235.7* | 11.4
CC1(C)CC(NC(=O)COc2ccccc2Cl)CC(C)(C)N1 | -23.7 | i | 0.0 | -65.2* | -68.2 | -7.9
COC(=O)c1ccc(-c2nc3ccccc3[nH]2)cc1 | -35.2 | i | -0.1 | 38.2 | 61.4* | .
Cc1ccc2c(Cl)c(C(=O)NCCc3ccccc3)sc2c1 | 0.9 | i | 0.3 | 40.6 | 76.6* | -9.1
Cc1ccc(C(=O)NCCNC(=O)c2ccccn2)cc1 | . | . | . | -8.1 | 7.0 | .
O=C1N=C(N2CCCCC2)S/C1=C\c1ccncc1 | -7.3 | i | . | 7.1 | 26.3 | .
Cc1ccc2nc(-c3ccc4c(c3)NC(=O)CO4)cn2c1 | -30.1 | i | . | 33.0 | 64.4* | 4.8
Cc1ccc(S(=O)(=O)N(CC(=O)N2CCc3ccccc3C2)c2ccc(Cl)c(Cl)c2)cc1 | . | i | -0.4 | -87.6* | -90.6 | .
COc1ccc(-c2noc(CCC(=O)NCCc3ccccc3)n2)cc1 | . | . | . | -1.2 | 7.8 | .
Cc1cc(NC(=O)CN(C)C)c([N+](=O)[O-])cc1C | -10.5 | i | -0.2 | -0.2 | -6.7 | 21.2
O=C(O)c1cc([N+](=O)[O-])c(NCCC2=CCCCC2)c([N+](=O)[O-])c1 | -16.1 | i | -0.2 | 20.3 | 58.9* | 2.3
CN(C)S(=O)(=O)N1CCCC(C(=O)c2ccc(-c3ccccc3)cc2)C1 (stereo not drawn) | -1.6 | i | -0.1 | 0.0 | 5.8 | 0.5
SMILES | Mdm2 ligase inh | HSV augment | Hsp70 act | HSF1 inhib | HSF1 activator | Rad51 HR inh
O=[N+]([O-])c1ccc(F)cc1OCc1nc(-c2cccs2)no1 | 0.3 | i | 0.1 | 27.6 | 66.0* | 0.5
CCOC(=O)Cc1csc2nc(-c3ccccc3)nn12 | -8.4 | i | . | -0.6 | 3.7 | -8.1
COc1ccccc1-c1nc(SCC(=O)Nc2cc(C)on2)c2c(=O)n(C)c(=O)n(C)c2n1 | . | . | . | -9.8 | -4.7 | .
CN1CCC(N(C)C(=O)/C(C#N)=C/c2ccc(OC(F)F)cc2)CC1 | . | i | . | 1.8 | -8.6 | 44.6*
O=C(CCN1CCc2ccccc2C(c2ccccc2)C1)c1ccc2c(c1)OCCO2 (stereo not drawn) | -14.4 | i | -0.3 | 56.6 | 87.5* | -0.8
COc1ccc2c(c1)cc(C(=O)N[C@H](C(=O)N1CCC(C(=O)O)CC1)C(C)C)n2C | . | . | . | -7.7 | 0.2 | .
COc1ccc(CCNCc2ccccc2N2CCCC2)cc1 | . | . | . | -1.7 | -7.2 | .
Cc1ccc(/C=C/C(=O)c2ccc([N+](=O)[O-])o2)cc1 | . | . | . | 32.3 | 28.7 | .
CC(OC(=O)c1nsc(Cl)c1Cl)C(=O)NCc1ccc2c(c1)OCO2 (stereo not drawn) | 1.6 | i | 0.0 | -84.8* | -87.8 | -6.5
Cc1cccc(NC(=O)C(Cc2ccccc2)n2cccc2)c1 (stereo not drawn) | . | i | . | 0.2 | 12.7 | -3.5
O=C(c1ccc(F)cc1)N1CCC(C(=O)N2CCN(S(=O)(=O)c3cccc(Cl)c3)CC2)CC1 | . | . | . | -8.6 | -3.2 | .
COc1ccc(C2Nc3ccccc3C(=O)N2NS(=O)(=O)c2ccccc2)cc1OC (stereo not drawn) | -1.4 | i | -0.4 | -3.1 | 7.6 | 1.3
O=C(O)c1cc2cc(F)ccc2[nH]1 | . | i | 0.1 | -64.3* | -72.2 | -0.3
CCOC(=O)Cc1csc(NC(=O)Nc2cccs2)n1 | . | . | . | -57.5* | -65.9 | .
COC(=O)c1ccccc1NC(=O)CSc1nnc(C(CO)NC(=O)c2ccccc2)n1C (stereo not drawn) | 15.0 | i | -0.6 | -71.3* | -77.4 | .
COc1cccc(CN2CCNC(=O)C2CC(=O)NCCCN2CCCC2=O)c1 (stereo not drawn) | . | . | . | -0.1 | 16.2 | .
O=C(Nc1nc2c(s1)CCc1ccccc1-2)c1cccs1 | -2.9 | i | 0.0 | 48.1 | 57.5* | -4.6
Cc1ccc(C)c(Cn2nnc3c(=O)[nH]c(C4CCN(C(=O)c5cccs5)CC4)nc32)c1 | -12.8 | i | 0.1 | 26.9 | 75.8* | -0.8
O=C(N/N=C/c1sc(N2CCOCC2)nc1-c1ccccc1)c1ccccc1F | 2.6 | i | . | -5.6 | 9.9 | -3.4
N#Cc1ccccc1CCN1C(=O)c2ccccc2C1=O | . | . | . | -1.6 | 12.1 | .
O=C(Nc1ccccc1)c1nnsc1S(=O)c1ccc(Cl)cc1 (stereo not drawn) | -16.9 | i | 0.5 | 207.8 | 156.7* | .
CN(CC(=O)NCc1ccc2c(c1)OCO2)S(=O)(=O)c1ccc(F)cc1 | . | . | . | -5.2 | 9.6 | .
COc1ccc(OC)c(S(=O)(=O)n2ccc(C)n2)c1 | . | . | . | -15.9 | -8.1 | .

Source: PubChem
